Measurements reported in the EternaBench riboswitch data.

Tested on: MS2 coat protein
Assay: apparent Kd, MS2 coat protein; higher = weaker binding; RNA-MaP array; FMN 200 µM where present
In short: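 Stalled E. coli RNA polymerase produced the designs on Illumina sequencing-chip clusters. SNAP-549-labelled MS2 coat protein was added from 0.7 or 1.5 nM, doubling to 3 µM, without and then with constant ligand, in 100 mM Tris-HCl pH 7.5, 80 mM KCl, 4 mM MgCl2, BSA, DTT, yeast tRNA and Tween-20. The apparent Kd is the median of filtered per-cluster fits of green signal normalised to red-channel RNA signal and control-cluster median Fmax.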

[1] = designed as: OFF switch for flavin mononucleotide, no ligand
[2] = ligand present: flavin mononucleotide, designed as: OFF switch for flavin mononucleotide
[3] = designed as: ON switch for flavin mononucleotide, no ligand
[4] = ligand present: flavin mononucleotide, designed as: ON switch for flavin mononucleotide

AAGGUGUUAGGAUAUCGAAGGUUGUGGCAGGCGGGAAUUUGCGAGAAGGAACAUGAGGAUCACCCAUGUAAAAU
apparent Kd [1]: 0.0244 µM | apparent Kd [2]: 0.0258 µM

GUGCGAGCCACAGGAUAUCUACAGAUUUAUUGUAGAGAAGGGUGACCUCGUGCACCACAUGAGGAUCACCCAUGUAACUAGGCG
apparent Kd [3]: 0.03 µM | apparent Kd [4]: 0.0482 µM

AUAAAUAUAGCGAUAUGAUCGAGAGAUCAUGUCGCUAAAGUUAGAAGGACAUGAGGAUCACCCAUGUAGGAUAUGGGAGUAUGA
apparent Kd [3]: 0.17 µM | apparent Kd [4]: 0.0628 µM

GGAGACCUCGCAGGAUAUGCUGGACUUUGUCCAGCAGAAGGGUGAAAACAUGAGGAUCACCCAUGUAUGGUCUCCAAAUUUAAU
apparent Kd [3]: 1.06 µM | apparent Kd [4]: 0.0543 µM

GUGGUCUCCGCAGGAUAUGGCUCGGGCACGACACCAGAAGGGCGGACAUGAGGAUCACCCAUGUUCGCGGGUGGGUCCUAAGGA
apparent Kd [1]: 0.00639 µM | apparent Kd [2]: 0.00749 µM

UUAUUAUAUGUAGGAUAUGCAUAUUAUUAUUAUGCAGAAGGACAUGAGGAUCACCCAUGUAUAUUAUUGUUAUAUAUUAUAUAU
apparent Kd [1]: 0.0248 µM | apparent Kd [2]: 0.0393 µM

AGGGUAUGAACAUGAGGAUCACCCAUGUAAACGGAAACGAAUGAGGAUAUCGAUAGCAAAGCUAUCGAGAAGGCAUGGGACCCU
apparent Kd [3]: 0.286 µM | apparent Kd [4]: 0.0491 µM

UUUAAUCGAAACAUGAGGAUCACCCAUGUGUUGUAAUUAACAUAGGAUAUUUGUAUACUUUUAUAAGAGAAGGAUGAUAAUACU
apparent Kd [3]: 0.0212 µM | apparent Kd [4]: 0.0158 µM

CCGCUAAUAGGAUAUACAUGAGGAUCACCCAUGUCACUCUUCAUUGGUGUCUCUUCAAGUAGAAGGGUUGCUCA
apparent Kd [1]: 0.0285 µM | apparent Kd [2]: 0.0281 µM

AGCACGAAAGUGCAACGAUGUACGAGAAGGACAUGAGGAUCACCCAUGUUGCUGUAACAGCACAUGUAGGAUAUCGUACAUCGA
apparent Kd [1]: 0.166 µM | apparent Kd [2]: 0.18 µM

CAUUAUUAUCGAGGAUAUCGUAUUGAGAUACUAUGAGAAGGCGGGAUAAACAUGAGGAUCACCCAUGUGAGCCGGAUGCUUGUG
apparent Kd [1]: 0.0171 µM | apparent Kd [2]: 0.0148 µM

AAAAAACAUGAGGAUCACCCAUGUCGAAAGACAUGAGGAUAUGUACAGACUUCGGUCUGUACAGAAGGCAUGUCUU
apparent Kd [3]: 0.0373 µM | apparent Kd [4]: 0.0152 µM

GUGAUGAUCGAGAAGGCCACUACAUGAGGAUCACCCAUGUCGUGGUGUAUUGGAGGAUAUCGAUCGACGUCUUAUGAGGACAUA
apparent Kd [1]: 0.00482 µM | apparent Kd [2]: 0.00595 µM

UGUCGAAGCAGAGGAUAUUACAUGAGGAUCACCCAUGUAUGAACCAAUAGCUGGAAACAGCAAUGUAAGAAGGCUGCUCCGACA
apparent Kd [1]: 0.0118 µM | apparent Kd [2]: 0.138 µM

CGGAUGUCAGGAUAUCGUGCAUACAACGAAAGUUCUAUGUGCGAGAAGGGACAUGAGGAUCACCCAUGUUACGG
apparent Kd [1]: 0.252 µM | apparent Kd [2]: 0.588 µM

AAAUAGUUAGGAUAUACAUGAGGAUCACCCAUGUGGACUGAUGGCGAUUAAUUUAGUGGUAGAAGGGACUCAAA
apparent Kd [1]: 0.0439 µM | apparent Kd [2]: 0.0499 µM

GUUUAGUGAGGAUAUGUGGCUUCGAUCGUGAGAUCGAGGCUACAGAAGGCACAUGAGGAUCACCCAUGUUCCUG
apparent Kd [1]: 0.016 µM | apparent Kd [2]: 0.0643 µM

AAGACUAGAGGAUAUACAUGAGGAUCACCCAUGUAACUGUCAGGUGACUGACGGAGAUGUAGAAGGCUAGUCAA
apparent Kd [1]: 0.0196 µM | apparent Kd [2]: 0.0432 µM

GAACGAUUGCCUACAUGAGGAUCACCCAUGUGGCUGACAAGCAGAAGGGCGGGUUUCAUUCUCCCGUAGGAUAUGCGCGUUCCA
apparent Kd [3]: 0.00689 µM | apparent Kd [4]: 0.00514 µM

GUCAGCUCGUGAGGAUAUACAUGUGCUGGAGACAGCACUAUUAAGUUCACAUGAGGAUCACCCAUGUAGAAGGCACGAGCUGAU
apparent Kd [1]: 0.0159 µM | apparent Kd [2]: 0.0208 µM

UUGAAUUGAAACAUGAGGAUCACCCAUGUGUCAUAAUUGACAUAGGAUAUGCUUAUACUUUUAAAGCAGAAGGAUGACGAUACU
apparent Kd [3]: 0.0238 µM | apparent Kd [4]: 0.0088 µM

GCACGUAGACAGAAGGCGACAUGAGGAUCACCCAUGUUGGCUCGGGUAUGACCAAUCCGCAUGAUCGAGGAUAUGUCCGCGGGC
apparent Kd [1]: 0.265 µM | apparent Kd [2]: 0.0192 µM

GCCAUCGCAUGAGGAUAUGGCACCGUUUCGGUGCCAGAAGGCAUGUCAUAAGACAUGAGGAUCACCCAUGUGGUUAAGAUGGCA
apparent Kd [3]: 0.865 µM | apparent Kd [4]: 0.0509 µM

AUCAGCUCGUCAGGAUAUACGUCACUGCGUCAGCUGUGUGGUAAGAUCACAUGAGGAUCACCCAUGUAGAAGGGACGAGCUGAU
apparent Kd [1]: 0.0153 µM | apparent Kd [2]: 0.295 µM

GUGCCUUGGGAGAAGGCCGAUAGCAAAGCUAUCGGAGGAUAUCCAUACCGGAAACGGACAUGAGGAUCACCCAUGUGGCACAAA
apparent Kd [3]: 0.0163 µM | apparent Kd [4]: 0.0076 µM

AUCGGCUCGUCAGGAUAUACGUCACUGCGUCAGCAGUGUGGUAAGAUCACAUGAGGAUCACCCAUGUAGAAGGGACGAGCUGAU
apparent Kd [1]: 0.0136 µM | apparent Kd [2]: 0.268 µM

GUGGGUCGGGAGGAUAUUCGGGCUCAUGGGCUUGGAGAAGGCUCGACAUGAGGAUCACCCAUGUAAGUGUUCUU
apparent Kd [1]: 0.05 µM | apparent Kd [2]: 0.621 µM

AAGGUACGAGGAUAUGCAUAGAUACAGACACAUGUUCAAGUACAUGAGGAUCACCCAUGUAGAAGGCGUAUAUA
apparent Kd [1]: 0.0435 µM | apparent Kd [2]: 0.0617 µM

GGCUAGUCAGGAUAUACGAACAUGUCAAAAGACGUGAAGGGACAUGAGGAUCACCCAUGUAGAAGGGACUAGCA
apparent Kd [1]: 0.028 µM | apparent Kd [2]: 0.158 µM

UCGAUAAGGAGAGGAUAUGGACAUGAGGAUCACCCAUGUACAUGGGAAUAUAUACUGAAUUUUUACUAGAAGGCUUACAUAAAU
apparent Kd [1]: 0.0147 µM | apparent Kd [2]: 0.0124 µM

CUCUCUGAUCGAGGAUAUCGAGCUUCCGCCCUUCGAGAAGGCGACAUGAGGAUCACCCAUGUAAGGAGGACACUCACUCACACG
apparent Kd [1]: 0.0264 µM | apparent Kd [2]: 0.0225 µM

GGUCGUCACAUGAACAUGAGGAUCACCCAUGUAACUAGACAUGAGGAUAUGGAUCCUAAUUGGAUCCAGAAGGCAUGGACGACC
apparent Kd [3]: 0.203 µM | apparent Kd [4]: 0.0312 µM

CGAUUUUAUAGAGGAUAUGUUUAACAUGAGGAUCACCCAUGUGAGGUGGAAAUAUUUAAUUACAUACAGAAGGCUAUACAAUCG
apparent Kd [1]: 0.234 µM | apparent Kd [2]: 0.18 µM

AAACACGGACAUGAGGAUCACCCAUGUGGCGAAAGCCUUGGGAGAAGGCCGAUUGCAAAGCAAUCGGAGGAUAUUCGUACCGUG
apparent Kd [3]: 0.237 µM | apparent Kd [4]: 0.0138 µM

AAAAUGUGAGGAUAUCAGGUGUGCUAGAGAACUGGUACAUCUGAGAAGGCACAUGAGGAUCACCCAUGUUCUUC
apparent Kd [1]: 0.0346 µM | apparent Kd [2]: 0.156 µM

AGUAUGUUUGAGAAGGUGAAGUGGAAACAUGAGGAUCACCCAUGUAUUAGGAAGCCUGGUUUUGUCAAGGAUAUCGGGUAUACA
apparent Kd [3]: 0.0198 µM | apparent Kd [4]: 0.0161 µM

GGGUACAUCGGAGGAUAUCAUGUAAAUACAUGAGGAUCACCCAUGUCGAUGGAGACAUCGGAGAUUGAGAAGGCCGAUGUAGCG
apparent Kd [3]: 0.19 µM | apparent Kd [4]: 0.00912 µM

AGGAGAAAUGUAGGAUAUGGGCGUAUAUAUGGGCAAAGCGCAUAUAUACGCCCAGAAGGACAUGAGGAUCACCCAUGUUUCCCU
apparent Kd [1]: 0.0126 µM | apparent Kd [2]: 0.0129 µM

AACUAAGUAUUAAUGGUGUCUGACAGAAGGCAAUAGAAUGAGACCGACAUGAGGAUCACCCAUGUUGAGGAUAUGUCUUGCUAC
apparent Kd [1]: 0.00644 µM | apparent Kd [2]: 0.00673 µM

AAGAAGUCAGGAUAUGCUGCUCGUCACUUGCGUGAUGAGUAGCAGAAGGGACAUGAGGAUCACCCAUGUAAAGG
apparent Kd [1]: 0.164 µM | apparent Kd [2]: 0.356 µM

GUCUCACAUGAGGAUCACCCAUGUGAGGAUAUGGAUUCGCUGGCCGUAGCCAGUGGAUCCAGAAGGCGCGUGAU
apparent Kd [1]: 0.0591 µM | apparent Kd [2]: 0.0588 µM

UUUGCAUUCCGAGGAUAUUCAUAUAAUGACUUCACAUGAGGAUCACCCAUGUGGCGAUAGCCUAGGGAGAAGGCGGUUUGCUUU
apparent Kd [3]: 0.0256 µM | apparent Kd [4]: 0.0206 µM

UAAUGUAUAUAGGAUAUCUAGCUGGAUACAGCUAGAGAAGGAUGUACAUGAGGAUCACCCAUGUAAAUCGAUCA
apparent Kd [1]: 0.0232 µM | apparent Kd [2]: 0.0557 µM

GUAUAUAGUGUGAGGAUAUGCUGGUCCUUGGAUCAGCAGAAGGCACAUGAGGAUCACCCAUGUAGUUUAUUAUU
apparent Kd [1]: 0.025 µM | apparent Kd [2]: 0.0803 µM

UGGUACUAGGGAGGAUAUGGGAAGAUACAUGAGGAUCACCCAUGUUUAAGAAUGCCGAGAGGCAAAUAGAAGGCCCUAGUACCU
apparent Kd [3]: 0.658 µM | apparent Kd [4]: 0.0854 µM

UUUAAUCGAAACAUGAGGAUCACCCAUGUGUUGUAAUUAACAUAGGAUAUUUGUAUGCUUUUGUAAGAGAAGGAUGAUAAUACU
apparent Kd [3]: 0.0212 µM | apparent Kd [4]: 0.0161 µM

UGUUGUAUUACAGGAUAUCUAGUAUUUUGAUUUAGAGAAGGGUAUUCACAUGAGGAUCACCCAUGUAUAUACGAGGAAGUUGUG
apparent Kd [3]: 0.0524 µM | apparent Kd [4]: 0.0574 µM

AUCUAAGAAUUAAUUGUGACUGACAGAAGGCAAUAGUAUGUGACCGACAUGAGGAUCACCCAUGUUGAGGAUAUGUCUUGCUAC
apparent Kd [1]: 0.00702 µM | apparent Kd [2]: 0.0224 µM

UAAAUGUGAGGAUAUUCGUAGUACACGGAGACGUGUAUUACGGAGAAGGCACAUGAGGAUCACCCAUGUUCCUU
apparent Kd [1]: 0.0222 µM | apparent Kd [2]: 0.166 µM

AAACAUGUCCGAGGAUAUCUGGAAACACUUUCAAGAGAAGGCGGACAUGAGGAUCACCCAUGUCUCUCCUCAUCAACUACAAAU
apparent Kd [1]: 0.00871 µM | apparent Kd [2]: 0.0493 µM

GUGGUGCGUAUACGUGGAUGUACAUGAGGAUCACCCAUGUAAGAGGAUAUGCGGAUACUAGCUCAGCAGAAGGCUUACAAAUGA
apparent Kd [1]: 0.0231 µM | apparent Kd [2]: 0.0921 µM

AAAGCAUACCGAGGAUAUUCAUAUAAUAAAUAAACAUGAGGAUCACCCAUGUGGCGAAAGCCUAGGGAGAAGGCGGAAUGCUAA
apparent Kd [3]: 0.197 µM | apparent Kd [4]: 0.0246 µM

UGACUCGGAGGAUAUACAUGAGGAUCACCCAUGUUUACUUGCCGCCGAGUAACCUGGUGUAGAAGGUCGAGUGU
apparent Kd [1]: 0.0172 µM | apparent Kd [2]: 0.0137 µM

AAACAAACAACGCAGGAUAUGCAAAAACCCACAUGAGGAUCACCCAUGUCCCAACAACAAACAAAGCAGAAGGGCGAACAAACAAA
apparent Kd [3]: 0.105 µM | apparent Kd [4]: 0.0554 µM

GCUAUAGAUGUAGGAUAUGAUAUAGAAGCUAUGUCAGAAGGACAUGAGGAUCACCCAUGUCAAUGGAUGGAGAGAAGAUAUGGC
apparent Kd [1]: 0.0642 µM | apparent Kd [2]: 0.0693 µM
